Only some compounds are listed: those with a hit (about 9% of all), similar ones and a draw of the others.
mHtt clearance – mutant huntingtin protein clearance; HeLa Exon1htt(103Q)mCFP, aggregate imaging; zero = plate's median compound well; inhibition, % at 1.5 µM; 47,000 compounds, 0.42% hits; AID 853;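 active = inhibition of aggregate fluorescence above about 70%, also judged a hit by eye on the cell image, limit read from the data, passing the limit was not always enough; inconclusive = no rule stated for this call; inactive = not judged a hit on image review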;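 note: cells exposed to compound for three days before fixation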
D1 mod – allosterically modulates the human D1 dopamine receptor; AID 641; HEK293 D1, CRE-luciferase, dopamine EC30 potentiation; actives deviate in either direction; 58,000 compounds, 5.9% hits; B-score at 10 µM;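 active = luminescence count or its row- and column-corrected plate score outside the 99.7% band of the plate's sample wells, on either side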
AP complement – orthogonal test for alternative complement pathway inhibitors; Human serum alternative complement pathway, LPS-coated ELISA, C3 deposition; tested in compound mixtures; inhibition, % at 5 µM; 62,000 compounds, 0.08% hits; AID 1235;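 active = inhibition above 30% in each of the two pooled mixtures holding the compound, so the lower value exceeds 30%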;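 note: 0% = serum in Mg-EGTA without compound and 100% = EDTA serum blank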
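Medium: diluted human serum in Mg2+-EGTA GVB++. Assay system: human serum complement alternative pathway, C3 deposition onto LPS. Also added: Plate-bound LPS. Technique: Anti-C3 ELISA, OD 450 nm. Measure: percent inhibition. Incubation: 1 h at 37 °C. Dosing: 5 µM each compound, pools of ten, 50 µM per pool.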
M1 ag – M1 muscarinic receptor agonism; CHO-M1 cells, Fluo-4 calcium fluorescence, agonist mode; stronger effect = higher value; B-score at 10 µM; 64,000 compounds, 3% hits; AID 626;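 active = fluorescence rise, raw or as B-score row- and column-corrected plate score, outside the 99.7% band of its plate's samples, either direction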
M1 antag – blocks the rat M1 muscarinic receptor response to acetylcholine; 64,000 compounds, 3.4% hits; AID 628; P08482; B-score at 10 µM; CHO-M1 cells, Fluo-4 calcium, ACh EC80 antagonist mode; stronger effect = lower value;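 active = calcium fluorescence response, raw or row-and-column corrected B-score, differing from the plate sample mean either way at a set confidence level, mostly lower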
Target sequence (P08482 whole entry, looked up): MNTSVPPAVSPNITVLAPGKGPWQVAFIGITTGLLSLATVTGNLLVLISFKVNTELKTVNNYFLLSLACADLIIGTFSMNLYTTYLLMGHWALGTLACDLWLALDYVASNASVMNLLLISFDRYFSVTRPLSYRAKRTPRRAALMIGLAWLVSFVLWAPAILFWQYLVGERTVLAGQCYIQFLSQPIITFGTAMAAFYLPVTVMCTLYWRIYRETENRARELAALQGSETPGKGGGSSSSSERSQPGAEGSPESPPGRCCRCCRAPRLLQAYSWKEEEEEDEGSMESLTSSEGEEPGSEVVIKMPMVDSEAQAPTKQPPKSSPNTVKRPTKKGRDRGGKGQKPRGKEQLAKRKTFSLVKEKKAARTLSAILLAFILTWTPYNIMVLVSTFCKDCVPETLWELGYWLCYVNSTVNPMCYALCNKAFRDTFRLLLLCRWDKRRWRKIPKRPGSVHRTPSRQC
D1 mod confirm – confirmation of human D1 dopamine receptor allosteric modulators. shares compounds with D1 mod. HEK293 D1 CRE-luciferase, dopamine EC30 potentiation; stronger effect = higher value. luminescence at 10 µM. 2,200 compounds, 88% hits. AID 642;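 active = luminescence in either of two replicates above the same-plate mean plus 3 SD of the low-dose dopamine control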
D1 ag no DA – D1 (human) signaling in absence of dopamine | shares compounds with D1 mod | HEK293 D1 CRE-luciferase, luminescence, no dopamine; stronger effect = higher value | luminescence at 10 µM | 1,900 compounds, 0.8% hits | AID 646; in the data active = luminescence above about 3900
Isoprot counter – counter-screen for D1 modulators: isoproterenol response in HEK293 cells. shares compounds with D1 mod. HEK293 D1 CRE-luciferase, isoproterenol EC30 counter-screen. calls only at 10 µM. 2,200 compounds, 63% hits. AID 647;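 active = luminescence in either replicate above plate mean of wells with a partly effective reference agonist dose plus 3 SD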;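 note: isoproterenol raises cAMP through native beta-adrenoceptor Gs so signal bypasses D1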
* = called active by the depositor; i = inactive; u = inconclusive; x = no result given; + = active, no number.

SMILES | mHtt clearance | D1 mod | AP complement | M1 ag | M1 antag | D1 mod confirm | D1 ag no DA | Isoprot counter
COCCSc1nc2c(c(=O)[nH]c(=O)n2C)n1CCC(C)C | x | 11* | 8 | -0.49 | 0.3 | 21024* | 1464 | +
CCc1nc(NC(C)C)c2oc3ccccc3c2n1 | x | 22* | 11 | -1.5 | -0.7 | 7576* | x | +
COc1cc(C)nc(NS(=O)(=O)c2ccc(C)cc2)n1 | x | 0.41 | 5 | 0.92 | -0.06 | x | x | x
C/C(=N\NC(=O)COc1ccc([N+](=O)[O-])cc1)C(C)(C)C | 37 | x | x | x | x | x | x | x
c1csc(Cc2nn3c(-c4n[nH]c5c4CCC5)nnc3s2)c1 | x | 3.4* | 15 | 0.47 | -0.52 | 8576* | 1600 | +
O=C(O)c1ccc(COc2ccccc2Cl)cc1 | 14 | 0.27 | 7 | -0.38 | 1.5 | x | x | x
COC(=O)CN(c1ccccn1)S(=O)(=O)c1ccccc1 | -55 | 5.2* | 20 | -0.68 | 0.75 | 5664 | 1588 | i
COc1ccc(-c2cc(C(F)(F)F)n3nc(C)cc3n2)cc1 | x | 12* | 13 | -0.015 | 0.11 | 9368* | 1632 | +
O=C(CC1(C(F)(F)F)OCCO1)Nc1ccc2c(c1)OCO2 | x | -0.82 | 7 | -1.3 | 0.3 | x | x | x
CCOC(=O)c1nn(-c2ccccc2)c(=O)c2c(N)scc12 | -15 | 6.3* | 22 | -0.38 | 0.33 | 16104* | 1620 | +
COc1ncnc2c1NC(=O)CS2 | 11 | 0.62 | 12 | 0.28 | 0.12 | x | x | x
CCn1c(-c2cc3ccccc3cc2O)n[nH]c1=S | -11 | x | x | x | x | x | x | x
CC1CCN(c2oc(-c3ccccc3Cl)nc2C#N)CC1 | x | x | x | -0.51 | -0.23 | x | x | x
C=C(C)c1cccc(C(C)(C)NC(=O)Nn2cnnc2)c1 | x | 6* | 10 | 0.58 | 1.3 | 6208 | 1644 | i
CCCn1c(=O)c2ccccc2n2c(SCc3cc(=O)n4ccsc4n3)nnc12 | x | 2.5 | 1 | 0.049 | -0.18 | x | x | x
CCSc1ncnc2c1oc1ccccc12 | x | 12* | 18 | -0.01 | 0.064 | 11660* | 1868 | +
CCOC(=O)c1c(NC(=O)C(F)(OC)C(F)(F)F)sc(C(=O)N2CCCCC2)c1C (centres undefined) | 55 | 2 | 14 | 0.52 | 0.13 | x | x | x
COc1ccc(C(=O)/C=C\N2CCOCC2)cc1 | x | -0.33 | -14 | -0.16 | -0.14 | x | x | x
COc1ccc(NC(=O)CN2C(=O)CC(C)(C)S(=O)(=O)c3ccccc32)cc1 | -44 | -0.056 | -6 | -0.82 | 0.52 | x | x | x
COCC(C)n1c(C)cc(C(=O)COC(=O)c2c(NC(C)=O)sc(C)c2C)c1C (centres undefined) | x | 1.6 | 4 | -0.61 | -0.38 | x | x | x
COC(=O)C1=C(C)Nc2ccc(C)cc2S1 | x | 8.7* | 11 | 0.64 | 0.14 | 11576* | 1468 | +
CCOc1ccc(C2Oc3nc(SC)nnc3-c3ccccc3N2C(C)=O)cc1OC (centres undefined) | x | 8.4* | 22 | 0.33 | -0.023 | 11344* | 1628 | i
O=C(NC1CC2CCCC(C1)N2S(=O)(=O)c1ccccc1)c1ccccc1 (centres undefined) | 34 | x | 22 | -0.36 | 1 | x | x | x
COc1ccc2cc(CN(CC3COCCO3)S(=O)(=O)c3ccc(Cl)cc3)c(=O)[nH]c2c1 (centres undefined) | 26 | 2 | 13 | -0.39 | -0.082 | x | x | x
COc1ccc(-c2cc(C(=O)N3CCCCC3)no2)cc1OC | -2 | 9.5* | 5 | -0.31 | -0.11 | 14812* | x | +
SMILES | mHtt clearance | D1 mod | AP complement | M1 ag | M1 antag | D1 mod confirm | D1 ag no DA | Isoprot counter
COc1ccc(Nc2nc(N)nc(CSc3n[nH]c(-c4ccccc4)n3)n2)cc1 | 26 | 5* | 0 | 0.43 | -0.68 | 6616* | 1264 | +
CC(=O)c1ccc(N2CCCCCC2)c(F)c1 | x | 2.7* | 23 | 0.65 | -0.59 | 5360 | 1576 | i
c1ccc(CCNc2nc3ccccc3s2)cc1 | -22 | x | x | x | x | x | x | x
O=C(Nc1ccccc1C(=O)NCc1ccco1)c1ccccc1 | 3 | 5.3* | 6 | 0.93 | -0.65 | 10828* | x | +
COc1ccc(-n2c(SCC(=O)NCc3ccco3)nc3c([nH]c4ccccc43)c2=O)cc1 | -38 | x | x | x | x | x | x | x
Cn1c(=O)[nH]c(=O)c2c1nc(N1CCN(Cc3ccccc3)CC1)n2CCCc1ccccc1 | x | 3.8 | -3 | 0.034 | -2.5 | x | x | x
COc1ccc(-c2nn3c(-c4ccccc4)nnc3s2)cc1 | -24 | 5.5* | 2 | 0.27 | -0.71 | 11796* | 1844 | +
O=C(Nc1cccnc1)c1cnn2cccnc12 | x | 4.6* | 10 | -0.53 | 0.00026 | 7304* | 1520 | +
O=C(CSc1nc2c(c(=O)n1-c1ccc(Cl)cc1)SCC2)Nc1ccc2c(c1)OCCO2 | x | 0.09 | 14 | 0.31 | 0.075 | x | x | x
COc1ccc2nc(NC(=O)c3cc(C)oc3C)sc2c1 | 22 | x | x | x | x | x | x | x
C/C(Cl)=C/Cn1c(N2CCCC2)nc2c1c(=O)n(C)c(=O)n2C | -61 | 8.5* | 2 | -0.31 | -0.017 | 7912* | x | i
O=C(Nc1ccccc1C(=O)NCc1ccccc1)c1ccco1 | -40 | 1.6 | 10 | 1.3 | -0.29 | x | x | x
O=C(CSc1nnc(NCc2ccccc2)s1)c1ccco1 | -16 | 0.78 | 12 | 0.086 | 0.029 | x | x | x
Nc1nc(CSc2ncccn2)nc(Nc2ccccc2)n1 | -19 | x | x | x | x | x | x | x
c1ccc(CCn2nnnc2C(c2cccs2)N2CCOCC2)cc1 (centres undefined) | x | -0.79 | 6 | -0.31 | -0.076 | x | x | x
O=C(Nc1ccccc1C(=O)NC(Cc1ccccc1)C(=O)NC1CCCCCC1)c1ccccc1 (centres undefined) | 53 | x | x | x | x | x | x | x
Cc1nn(-c2ccc(F)cc2)c(C)c1NS(=O)(=O)c1ccc(Cl)cc1 | 2 | 0.58 | -2 | 1.1 | -0.25 | x | x | x
Cc1ccc(S(=O)(=O)CC#CCOC(=O)c2ccc([N+](=O)[O-])cc2)cc1 | 10 | x | x | x | x | x | x | x
CC(C)CC(=O)Nc1cc(NC(=O)CC(C)C)cc(C(=O)NC(C)(C)C)c1 | -12 | x | x | x | x | x | x | x
CCOC(=O)c1ccc(NC(=O)CN(Cc2ccc(Cl)cc2)S(C)(=O)=O)cc1 | 35 | x | x | x | x | x | x | x
C=CCn1c(SCCCC)nc(O)cc1=O | -18 | 3.6* | 11 | -0.081 | -0.046 | 6816 | 1616 | i
Cc1ccc(C(=O)N2CCCC(c3nc4c(nnn4Cc4ccccc4)c(=O)[nH]3)C2)cc1 (centres undefined) | 0 | 3.4* | 7 | 0.12 | 0.065 | 9432* | x | +
COc1ccc(CC(=O)Nc2nc(C)cs2)cc1OC | x | 3.9* | 6 | -1.3 | 0.7 | 12824* | 1648 | +

High-throughput results deposited in PubChem by several laboratories.
